Experimental data from ChEMBL document CHEMBL1782007, “Cytotoxic and NF-κB inhibitory constituents of the stems of Cratoxylum cochinchinense and their semisynthetic analogues” (J Nat Prod, 2011).
pEC50, pIC50: −log10 of the molar value. Activity calls are given as the source filed them. The rule behind the calls is not given here.

Legend:
HT-29 [1] = experiment: Cytotoxicity against human HT-29 cells after 3 days by sulforhodamine B assay; type: functional; conditions: HT-29, 72 h, read-out: ED50 (the source's name)
In short: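 Trypsinized HT-29 cells seeded in 96-well plates and exposed to serial DMSO dilutions, with a DMSO negative control and a paclitaxel positive control. Incubated 3 days at 37 °C, 5% CO2, then fixed, stained with sulforhodamine B, lysed in tris base and read at 515 nm. ED50 from nonlinear regression. Run in triplicate, two independent experiments.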

HT-29 [2] = experiment: Effect on mitochondrial membrane potential in human HT-29 cells after 2 hrs using JC-1 staining by fluorescence assay; type: functional, cell-based; conditions: HT-29, 2 h
Transcription factor p65 = Transcription factor p65 (Homo sapiens, UniProt Q04206); experiment: Inhibition of NFkappa p65 in nuclear extract of human HeLa cells assessed as blockade of NFkappa p65 binding to biotinylated-consesus sequence by ELISA; type: cell-free
Transcription factor p65, sequence (Q04206 whole entry): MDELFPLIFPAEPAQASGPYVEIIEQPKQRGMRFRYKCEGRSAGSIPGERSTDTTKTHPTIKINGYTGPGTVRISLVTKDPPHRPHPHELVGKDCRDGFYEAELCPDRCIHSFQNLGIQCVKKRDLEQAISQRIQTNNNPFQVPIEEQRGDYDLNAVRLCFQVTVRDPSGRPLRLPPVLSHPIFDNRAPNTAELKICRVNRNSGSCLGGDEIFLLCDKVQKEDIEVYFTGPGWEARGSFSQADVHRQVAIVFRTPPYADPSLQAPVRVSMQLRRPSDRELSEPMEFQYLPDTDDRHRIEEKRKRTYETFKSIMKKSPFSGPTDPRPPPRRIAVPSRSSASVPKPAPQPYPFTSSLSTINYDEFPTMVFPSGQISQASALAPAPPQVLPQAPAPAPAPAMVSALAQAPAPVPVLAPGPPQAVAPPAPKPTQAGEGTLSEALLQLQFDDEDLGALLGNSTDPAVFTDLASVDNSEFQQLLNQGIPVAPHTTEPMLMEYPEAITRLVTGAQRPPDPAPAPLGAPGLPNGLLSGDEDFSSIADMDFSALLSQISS

MDA-MB-435 = experiment: Antitumor activity against human MDA-MB-435 cells at 20 mg/kg, ip by in-vivo hallow fiber model; type: functional, organism-based; parameters: dose 20 mg/kg
MCF7 = experiment: Antitumor activity against human MCF7 cells at 20 mg/kg, ip by in-vivo hallow fiber model; type: functional, organism-based; parameters: dose 20 mg/kg
HT-29 [3] = experiment: Antitumor activity against human HT-29 cells at 20 mg/kg, ip by in-vivo hallow fiber model; type: functional, organism-based; parameters: dose 20 mg/kg

Row | Structure (SMILES) | pIC50 (HT-29 [2]) | pIC50 (Transcription factor p65) | pEC50 (HT-29 [1]) | inhibition (MDA-MB-435) | inhibition (MCF7) | inhibition (HT-29 [3])
1 | CC(C)=CCc1c(O)cc2oc3cc(O)c(O)c(CC=C(C)C)c3c(=O)c2c1O | < 5.00 |  | 5.40 |  |  | 
2 | COc1c(O)cc2oc3cc4c(c(O)c3c(=O)c2c1CCC(C)(C)O)CCC(C)(C)O4 | < 5.00 |  | 5.36 |  |  | 
3 | CC(C)=CC[C@]12OC(C)(C)[C@H]3C[C@H](C=C4C(=O)c5c(O)cc(O)cc5O[C@@]431)C2=O [COCHINCHINOXANTHONE] | 5.48 | < 5.00 | 5.24 |  |  | 
4 | CC(C)=CCC/C(C)=C/Cc1c(O)c2c(c3c(=O)c4cc(O)ccc4oc13)OC(C)(C)[C@@H](O)C2 [COCHINENSOXANTHONE] |  |  | < 5.00 |  |  | 
5 | COc1c(O)cc2oc3cc(O)c(CC=C(C)C)c(O)c3c(=O)c2c1CC=C(C)C [MANGOSTIN] | 6.70 | < 5.00 | 5.39 |  |  | 
6 | CC(=O)O[C@H]1C(=O)[C@@]2(C)[C@H]([C@H](OC(=O)c3ccccc3)[C@]3(O)C[C@H](OC(=O)[C@H](O)[C@@H](NC(=O)c4ccccc4)c4ccccc4)C(C)=C1C3(C)C)[C@]1(OC(C)=O)CO[C@@H]1C[C@@H]2O [PACLITAXEL] |  |  | 10.00 |  |  | 
7 | COc1c(O)cc2oc3cc4c(c(O)c3c(=O)c2c1CCC(C)(C)OC=O)CCC(C)(C)O4 | < 5.00 |  | 5.36 |  |  | 
8 | COc1c(O)cc2oc3cc(O)c4c(c3c(=O)c2c1CCC(C)(C)O)OC(C)(C)CC4 | < 5.00 |  | < 5.00 |  |  | 

Continued, in another order:

Row | pIC50 (HT-29 [2]) | pIC50 (Transcription factor p65) | Structure (SMILES) | pEC50 (HT-29 [1]) | inhibition (MDA-MB-435) | inhibition (MCF7) | inhibition (HT-29 [3])
9 |  | < 5.00 | CC(=O)Oc1ccc2oc3c(C/C=C(\C)CCC=C(C)C)c(OC(C)=O)c(CC=C(C)C)c(O)c3c(=O)c2c1 | < 5.00 |  |  | 
10 |  | < 5.00 | COc1ccc2oc3c(C/C=C(\C)CCC=C(C)C)c(OC)c(CC=C(C)C)c(O)c3c(=O)c2c1 | < 5.00 |  |  | 
11 |  | < 5.00 | COc1c(OC(C)=O)cc2oc3cc(OC(C)=O)c(CC=C(C)C)c(OC(C)=O)c3c(=O)c2c1CC=C(C)C | 5.22 |  |  | 
12 |  | < 5.00 | COc1c(O)cc2oc3cc(OC(C)=O)c(CC=C(C)C)c(O)c3c(=O)c2c1CC=C(C)C | 5.06 |  |  | 
13 |  | 5.54 | CC(C)=CCc1c(O)c(CC=C(C)C)c2oc3ccc(O)cc3c(=O)c2c1O | < 5.00 |  |  | 
14 | < 5.00 | < 5.00 | COc1c(OC(=O)c2ccccc2)cc2oc3cc(O)c(CC=C(C)C)c(O)c3c(=O)c2c1CC=C(C)C | 5.72 |  |  | 
15 | < 5.00 | < 5.00 | COc1ccc2oc3c(C/C=C(\C)CCC=C(C)C)c(O)c(CC=C(C)C)c(O)c3c(=O)c2c1 |  |  |  | 
16 | < 5.00 | < 5.00 | CC(C)=CCC/C(C)=C/Cc1c(O)c(CC=C(C)C)c(O)c2c(=O)c3cc(O)ccc3oc12 [COCHINCHINONE A] | < 5.00 |  |  | 
17 | 5.74 | < 5.00 | COc1c(OC(C)=O)cc2oc3cc(OC(C)=O)c(CC=C(C)C)c(O)c3c(=O)c2c1CC=C(C)C | 6.00 | inactive | inactive | inactive
18 | < 5.00 | < 5.00 | CC(C)=CCC/C(C)=C/Cc1c(O)c(CC=C(C)C)c(O)c2c(=O)c3cc(OC(=O)c4ccccc4)ccc3oc12 |  |  |  | 
19 | 6.05 | < 5.00 | COc1cc2oc3cc(OC)c(OC)c(CC=C(C)C)c3c(=O)c2c(O)c1CC=C(C)C | < 5.00 |  |  | 
20 | 5.85 | < 5.00 | COc1cc2oc3c(C)c(OC)c(CC=C(C)C)c(O)c3c(=O)c2c(CC=C(C)C)c1OC | < 5.00 |  |  | 
